The values that follow come from ChEMBL document CHEMBL2331329, “Synthesis and biological evaluation of 2-(alkoxycarbonyl)-3-anilinobenzo[b]thiophenes and thieno[2,3-b]pyridines as new potent anticancer agents” (J Med Chem, 2013).

For assay [1], the system named is HeLa. In words: Induction of apoptosis in human HeLa cells assessed as mitochondrial membrane depolarization after 24 to 48 hrs by JC-1 staining. The assay is classed as functional, cell-based. In outline:
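HeLa cells treated 24 or 48 h, then stained with the potentiometric dye JC-1. Proportion of cells with depolarised mitochondria read by flow cytometry. Mean ± SEM of three independent experiments.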

Assay [2] is described as follows: Cytotoxicity against human LoVo/DX cells after 72 hrs by MTT assay. The assay is classed as functional, cell-based. In outline:
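MTT viability test: 8 × 10^3 cells per well settled 18 h at 37 °C, 5% CO2, then given fresh medium with compound (from 10 mM DMSO stocks, final DMSO ≤0.25%) for 72 h. […] CEMVbl-100 is a vinblastine-selected P-gp line; LoVoDoxo is grown in Ham's F12 with 0.1 μg/mL doxorubicin. Resistance index = resistant IC50/parental IC50.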
On the technique in general: Formazan colour is commonly taken as a measure of viable cells.

The test system of assay [3] is HeLa. In words: Induction of apoptosis in human HeLa cells assessed as decrease in unphosphorylated Mcl-1 at 10 to 100 nM after 24 hrs by Western Blot analysis. The class given is functional, cell-based. In outline:
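HeLa cells exposed to 10 or 100 nM for 24 or 48 h, washed in ice-cold PBS, lysed on ice 30 min, spun at 15000g at 4 °C. 20 μg protein run on 7.5–15% SDS–PAGE, blotted to PVDF, blocked overnight at 4 °C. Primary antibodies 2 h at room temperature, peroxidase secondary 60 min, ECL detection, β-actin reprobe as loading control.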
Background: Immunoblotting shows a protein as a band on a membrane.

Assay [4] has as its system HT-29. In words: Cell cycle arrest in human HT-29 cells assessed as accumulation at G2/M phase at >20 nM after 24 hrs by propidium iodide staining-based flow cytometry. The class given is functional. In outline:
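Jurkat, HT-29 and HeLa cells in exponential growth (5 × 10^5 cells) treated 24 h at a range of concentrations. Fixed in ice-cold 70% ethanol, lysed with buffer containing RNase A and 0.1% Triton X-100, stained with propidium iodide. DNA content read by flow cytometry and the percentage of cells per cycle phase derived from DNA histograms.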
For orientation: Flow cytometry measures light scatter and fluorescence of single cells or particles in a stream.

pIC50: −log10 of the molar value. Active and inactive are the calls of the source. No cut-off for these calls is given here.

For orientation: pIC50 means the negative decadic logarithm of the IC50, by convention in mol/L. Read a low pIC50 as a large IC50. For `COC(=O)c1sc2cc(OC)ccc2c1Nc1cc(OC)c(OC)c(OC)c1`, the Activity entry was “Dose-dependent effect” in assay [1] and more than 80% in assay [4]. In assay [2], this molecule gave a pIC50 of 9.40. In addition, the result in assay [3] was Active.
